Source: article PMC8038854 (Biochemical Journal, 2021)
Substitutions are numbered along the chain they refer to. Like-named read-outs stand apart in the source and are kept apart here. Peptide text beside a SMILES is read from it.

Experiments:
[1] = molecular target: T1, Scrib PDZ3 WT (1002–1094) (Homo sapiens, UniProt Q14160); assay: ITC of PBM peptides against Scrib PDZ3 WT; type: binding
T1 sequence (Q14160 1002-1094): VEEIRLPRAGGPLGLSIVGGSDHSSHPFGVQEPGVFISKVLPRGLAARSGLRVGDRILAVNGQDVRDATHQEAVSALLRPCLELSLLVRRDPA
How it was run: (§1)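 Recombinant human Scribble PDZ domains (wild type or point mutant) were expressed in E. coli BL21(DE3) pLysS as GST or MBP fusions and purified. Synthetic 8-mer C-terminal PBM peptides, including a pan-PDZ positive-control peptide, were titrated into protein in 25 mM Hepes pH 7.5, 150 mM NaCl at 25°C. There were 20 injections spaced 180 s apart. KD came from a 1:1 model, with ±SD from at least three independent experiments.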

Scrib PDZ1 Q808H = Scrib PDZ1 Q808H (Homo sapiens, UniProt Q14160, Q808H); assay: ITC of PBM peptides against Scrib PDZ1 Q808H; type: binding
Scrib PDZ1 Q808H, sequence (Q14160 728-815 Q808H): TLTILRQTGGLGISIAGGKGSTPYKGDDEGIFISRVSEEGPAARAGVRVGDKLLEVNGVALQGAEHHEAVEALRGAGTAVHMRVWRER
How it was run: as §1

Scrib PDZ2 WT (860–950) = molecular target: T2, Scrib PDZ2 WT (860–950) (Homo sapiens, UniProt Q14160); assay: ITC of PBM peptides against Scrib PDZ2 WT; type: binding
T2 sequence (Q14160 860-950): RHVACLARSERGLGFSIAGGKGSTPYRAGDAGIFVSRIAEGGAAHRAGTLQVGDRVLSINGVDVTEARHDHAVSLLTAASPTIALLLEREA
How it was run: as §1

Scrib PDZ1 WT (728–815) = Scrib PDZ1 WT (728–815) (Homo sapiens, UniProt Q14160); assay: Isothermal titration calorimetry; type: binding
Scrib PDZ1 WT (728–815), sequence (Q14160 728-815): as the sequence (Q14160 728-815 Q808H) above, with H81Q counted along it
How it was run: as §1

Scrib PDZ3 R1044Q = molecular target: T3, Scrib PDZ3 R1044Q (Homo sapiens, UniProt Q14160, R1044Q); assay: ITC of PBM peptides against Scrib PDZ3 R1044Q; type: binding
T3 sequence (Q14160 1002-1094 R1044Q): T1 sequence (Q14160 1002-1094) with R43Q
How it was run: as §1

[2] = molecular target: Scribble PDZ3 R1044Q (human) (UniProt Q14160); assay: ITC
[3] = molecular target: Scribble PDZ1 Q808H (human) (UniProt Q14160); assay: ITC
Scribble PDZ1 Q808H (human), sequence (Q14160 728-815 Q808H): as the sequence (Q14160 728-815 Q808H) above

[4] = molecular target: Scribble PDZ2 R896A (human) (UniProt Q14160); assay: ITC
[5] = molecular target: Scribble PDZ1 Q808H (human) (UniProt Q14160); assay: ITC; remark: listed apart in the source
[6] = molecular target: Scribble PDZ1 H793A (human) (UniProt Q14160); assay: ITC
Scribble PDZ1 H793A (human), sequence (Q14160 728-815 H793A): as the sequence (Q14160 728-815 Q808H) above, with H66A, H81Q counted along it

Scribble PDZ3 R1044Q = molecular target: T4, Scribble PDZ3 R1044Q (human, UniProt Q14160 1002-1094, R1044Q); assay: ITC
T4 sequence (looked up): T1 sequence (Q14160 1002-1094) with R43Q

Scribble PDZ3 P1043L = molecular target: T5, Scribble PDZ3 P1043L (human, UniProt Q14160 1002-1094, P1043L); assay: ITC
T5 sequence (looked up): T1 sequence (Q14160 1002-1094) with P42L

Scribble PDZ1 E814G = Scribble PDZ1 E814G (human, UniProt Q14160 728-815, E814G); assay: ITC
Scribble PDZ1 E814G, sequence (Q14160 728-815 E814G): as the sequence (Q14160 728-815 Q808H) above, with H81Q, E87G counted along it

Scribble PDZ1 Q808H = Scribble PDZ1 Q808H (human, UniProt Q14160 728-815, Q808H); assay: ITC
Scribble PDZ1 Q808H, sequence (Q14160 728-815 Q808H): as the sequence (Q14160 728-815 Q808H) above

Scribble PDZ2 H928A = molecular target: T6, Scribble PDZ2 H928A (human, UniProt Q14160 860-950, H928A); assay: ITC
T6 sequence (looked up): T2 sequence (Q14160 860-950) with H69A

Scribble PDZ2 R896A = molecular target: T7, Scribble PDZ2 R896A (human, UniProt Q14160 860-950, R896A); assay: ITC
T7 sequence (looked up): T2 sequence (Q14160 860-950) with R37A

Scribble PDZ1 H793A = Scribble PDZ1 H793A (human, UniProt Q14160 728-815, H793A); assay: ITC
Scribble PDZ1 H793A, sequence (Q14160 728-815 H793A): as the sequence (Q14160 728-815 Q808H) above, with H66A, H81Q counted along it

CC(C)C[C@H](NC(=O)[C@@H](N)CCCNC(=N)N)C(=O)N[C@@H](CCC(N)=O)C(=O)N[C@@H](CO)C(=O)N[C@@H](CCC(=O)O)C(=O)N[C@H](C(=O)N[C@@H](CO)C(=O)N[C@H](C(=O)O)C(C)C)[C@@H](C)O [Vangl2] (H-RLQSETSV-OH)
Kd [1]: 40.2 ± 3.92 µM
Kd (Scrib PDZ1 Q808H): 10.4 ± 0.27 µM
Kd (Scrib PDZ2 WT (860–950)): 45.1 ± 4.92 µM
Kd (Scrib PDZ1 WT (728–815)): 24.5 ± 3.9 µM
Kd (Scrib PDZ3 R1044Q): 20.9 ± 4.67 µM

APC C-terminal peptide
Kd [2]: 27.4 µM
Kd [3]: 6.06 µM
Kd [4]: 30.6 µM

beta-PIX C-terminal peptide
Kd [5]: 10.4 µM
Kd [2]: 14.1 µM
Kd [3]: 3.11 µM
Kd [6]: 62.8 µM
Kd [4]: 189 µM

RSWFETWV [superpeptide (synthetic pan-PDZ binding peptide)]
Kd (Scribble PDZ3 R1044Q): 7.22 µM
Kd (Scribble PDZ3 P1043L): 9.75 µM
Kd (Scribble PDZ1 E814G): 2.36 µM
Kd (Scribble PDZ1 Q808H): 2.73 µM
Kd (Scribble PDZ2 H928A): 27.7 µM
Kd (Scribble PDZ2 R896A): 7.8 µM
Kd (Scribble PDZ1 H793A): 2.18 µM

RLQSETSV [Vangl2 C-terminal PBM peptide (RLQSETSV)]
Kd (Scribble PDZ2 R896A): 26.7 µM
Kd (Scribble PDZ1 H793A): 29.9 µM
